Assay [1] deals with T1, Serine/threonine-protein kinase B-raf (Homo sapiens, UniProt P15056, V600E). Nature of the assay: Inhibition of B-Raf V600E mutant-mediated ERK phosphorylation in human A375 cells after 3 hrs by immunoblotting method. It counts as cell-based, A-375. As to conditions: in the assay text read “whole cell ELISA” for “immunoblotting method”. Put shortly:
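A375 (B-Raf V600E) cells are seeded overnight, then exposed to inhibitors for 3 h at 37 °C. Cells are fixed, permeabilized and blocked overnight. They are probed 1 h with anti-phospho-ERK antibody, then with HRP-linked reagent. The TMB substrate is read as optical density at 650 nm.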

For assay [2], the target named is T1, Serine/threonine-protein kinase B-raf. The assay can be described thus: Inhibition of human B-Raf V600E mutant after 3 hrs. Put shortly: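 Radiometric assay using 20 nM B-Raf V600E. It measures phosphorylation of a biotinylated surrogate peptide by ³³P-ATP in 50 mM HEPES pH 7.5 with 10 mM DTT and 50 mM MnCl₂ at 30 °C for 3 h. The reaction is stopped with 100 mM EDTA, captured 2 h on a streptavidin FlashPlate and scintillation-counted.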

SMILES strings stand for the structures.

T1 sequence (P15056 2-766 V600E limits assumed): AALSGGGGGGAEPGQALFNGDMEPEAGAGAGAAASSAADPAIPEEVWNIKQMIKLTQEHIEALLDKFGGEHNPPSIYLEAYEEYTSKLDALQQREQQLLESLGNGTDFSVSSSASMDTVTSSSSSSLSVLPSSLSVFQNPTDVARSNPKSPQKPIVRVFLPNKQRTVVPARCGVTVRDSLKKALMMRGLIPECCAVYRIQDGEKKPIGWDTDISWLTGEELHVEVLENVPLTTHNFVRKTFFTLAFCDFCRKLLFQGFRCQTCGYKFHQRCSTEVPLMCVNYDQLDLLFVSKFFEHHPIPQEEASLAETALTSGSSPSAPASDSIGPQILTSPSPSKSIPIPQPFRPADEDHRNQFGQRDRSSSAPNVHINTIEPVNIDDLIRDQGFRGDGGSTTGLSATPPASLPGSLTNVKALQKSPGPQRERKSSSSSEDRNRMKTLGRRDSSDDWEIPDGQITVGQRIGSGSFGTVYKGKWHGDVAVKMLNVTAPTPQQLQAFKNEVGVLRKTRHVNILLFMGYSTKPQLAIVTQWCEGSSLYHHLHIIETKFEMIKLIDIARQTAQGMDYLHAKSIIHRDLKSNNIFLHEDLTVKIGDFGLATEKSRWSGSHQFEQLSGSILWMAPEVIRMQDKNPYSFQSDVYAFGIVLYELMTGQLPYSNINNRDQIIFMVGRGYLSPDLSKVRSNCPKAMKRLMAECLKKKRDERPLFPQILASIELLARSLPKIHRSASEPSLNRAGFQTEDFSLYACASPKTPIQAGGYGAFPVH

Take `O=C(c1cc(-c2ccccc2O)on1)N1N=C(c2cccnc2)CC1c1ccccc1O` (configuration not stated): the half-maximal inhibitory concentration (IC50) in assay [1] came to 130 nM; in assay [2], 14.3 nM.

For the compound `O=C(c1cn2c(n1)sc1ccccc12)N1N=C(c2cccnc2)CC1c1ccccc1O` (configuration not stated), the IC50 in assay [1] is 61 nM; in assay [2] it was 9.1 nM. As for `O=S(=O)(c1ccc(-c2cccnc2)s1)N1N=C(c2cccnc2)CC1c1ccccc1O` (configuration not stated), the 50% inhibitory concentration (IC50) in assay [1] was > 10000 nM; in assay [2] it was 2000 nM. The matching figures for `O=C(c1cc(-c2ccccc2)on1)N1N=C(c2cccnc2)CC1c1ccccc1O` (configuration not stated): 810 nM and 8 nM. The matching figures for `O=C(c1ccc(-c2cccnc2)s1)N1N=C(c2cccnc2)CC1c1ccccc1O` (single isomer, unassigned; early eluting): 14000 nM and 1200 nM. The matching figures for `O=C(c1cc(-c2ccccc2)no1)N1N=C(c2cccnc2)CC1c1ccccc1O` (configuration not stated): 1100 nM and 8 nM.

`COc1cccc(-c2cc(C(=O)N3N=C(c4cccnc4)CC3c3ccccc3O)no2)c1` (configuration not stated): the IC50 in assay [1] was found to be 930 nM; in assay [2], 6.7 nM.

In the case of `Cc1nc(-c2cccnc2)sc1C(=O)N1N=C(c2cccnc2)CC1c1ccccc1O` (configuration not stated), the IC50 in assay [1] was determined as 940 nM; in assay [2] it was 8.1 nM.

Regarding `O=C(c1cc(F)cc(C(F)(F)F)c1)N1N=C(c2cccnc2)CC1c1ccccc1O` (configuration not stated), the values for the IC50 in assay [1] and in assay [2] were 9500 nM and 110 nM, respectively.

In the case of `O=C(c1ccc(-c2ccc(Cl)cc2)s1)N1N=C(c2cccnc2)CC1c1ccccc1O` (configuration not stated), the 50% inhibitory concentration (IC50) in assay [2] stood at 140 nM.

For the compound `O=C(c1cc(-c2cccs2)n[nH]1)N1N=C(c2cccnc2)CC1c1ccccc1O` (configuration not stated), the half-maximal inhibitory concentration (IC50) in assay [1] came to 410 nM; in assay [2] it was 10.3 nM. The matching figures for `Cc1nc(-c2ccccc2)sc1C(=O)N1N=C(c2cccnc2)CC1c1ccccc1O` (configuration not stated): 1300 nM and 37.9 nM. The matching figures for `O=C(c1[nH]nc2c1CCC2)N1N=C(c2cccnc2)CC1c1ccccc1O` (configuration not stated): 350 nM and 7 nM. The matching figures for `O=C(c1cc(-c2ccc3c(c2)OCCO3)n[nH]1)N1N=C(c2cccnc2)CC1c1ccccc1O` (configuration not stated): 240 nM and 10.7 nM.

As to `O=C(c1ccc([N+](=O)[O-])o1)N1N=C(c2cccnc2)CC1c1ccccc1O` (configuration not stated), the IC50 in assay [2] stood at 130 nM. As for `O=C(c1cc(-c2ccco2)on1)N1N=C(c2cccnc2)CC1c1ccccc1O` (configuration not stated), the half-inhibitory concentration (IC50) is 970 nM in assay [1] and 5.6 nM in assay [2]. The matching figures for `O=C(c1ccc(-c2ccccc2)[nH]1)N1N=C(c2cccnc2)CC1c1ccccc1O` (configuration not stated): 1100 nM and 41.5 nM. As to `O=C(c1ccc(F)cc1C(F)(F)F)N1N=C(c2cccnc2)CC1c1ccccc1O` (configuration not stated), the half-maximal inhibitory concentration (IC50) in assay [2] was > 10000 nM. Same read-out and setting: the result for `N#Cc1ccccc1S(=O)(=O)N1N=C(c2cccnc2)CC1c1ccccc1O` (configuration not stated) reads 450 nM. As for `O=C(c1ccc(-c2cccnc2)s1)N1N=C(c2cccnc2)CC1c1ccccc1O` (configuration not stated), the values for the IC50 in assay [1] and in assay [2] were 180 nM and 18.7 nM, respectively.

Turning to `O=C(c1cncc(-c2cccs2)c1)N1N=C(c2cccnc2)CC1c1ccccc1O` (configuration not stated), the figures for the IC50 in assay [1] and in assay [2] were > 10000 nM and 260 nM, respectively. The matching figures for `O=C(c1cc2c(s1)CCC2)N1N=C(c2cccnc2)CC1c1ccccc1O` (configuration not stated): 920 nM and 6.9 nM.

Take `O=C(c1cc(-c2ccc3c(c2)OCO3)on1)N1N=C(c2cccnc2)CC1c1ccccc1O` (configuration not stated): the IC50 in assay [1] stood at 600 nM; in assay [2], 8.6 nM. The matching figures for `Cc1ccc(-c2ccc(C(=O)N3N=C(c4cccnc4)CC3c3ccccc3O)o2)cc1` (configuration not stated): 2400 nM and 58 nM.

As to `COc1ccc(-c2cc(C(=O)N3N=C(c4cccnc4)CC3c3ccccc3O)no2)cc1` (configuration not stated), the half-maximal inhibitory concentration (IC50) came out at 460 nM in assay [1] and 15.4 nM in assay [2]. In assay [2], `O=C(c1cccc(Oc2ccccc2)c1)N1N=C(c2cccnc2)CC1c1ccccc1O` (configuration not stated) came in with a half-maximal inhibitory concentration (IC50) of 156 nM. As for `O=C(c1cccc(-n2cnnn2)c1)N1N=C(c2cccnc2)CC1c1ccccc1O` (configuration not stated), the values for the half-maximal inhibitory concentration (IC50) in assay [1] and in assay [2] were > 10000 nM and 28 nM, respectively. The matching figures for `O=C(c1ccc(-c2ccccc2)o1)N1N=C(c2cccnc2)CC1c1ccccc1O` (configuration not stated): 1700 nM and 16 nM. `O=C(c1ccc(C(F)(F)F)c(F)c1)N1N=C(c2cccnc2)CC1c1ccccc1O` (configuration not stated) yielded an IC50 in assay [2] of 660 nM. Same read-out and setting: the result for `O=C(c1cccc(C(F)(F)F)c1F)N1N=C(c2cccnc2)CC1c1ccccc1O` (configuration not stated) reads > 10000 nM. With `O=C(c1ccc(F)c(C(F)(F)F)c1)N1N=C(c2cccnc2)CC1c1ccccc1O` (configuration not stated), the half-maximal inhibitory concentration (IC50) in assay [1] was found to be 3800 nM; in assay [2] it was 200 nM.

`O=C(c1cccc2c(F)cccc12)N1N=C(c2cccnc2)CC1c1ccccc1O` (configuration not stated): in assay [2], the 50% inhibitory concentration (IC50) was > 10000 nM.

`Cc1nc(-c2cnccn2)sc1C(=O)N1N=C(c2cccnc2)CC1c1ccccc1O` (configuration not stated): the concentration for half-maximal inhibition (IC50) in assay [1] is 710 nM; in assay [2], 6.5 nM. `O=C(c1ccccc1Oc1ccccc1)N1N=C(c2cccnc2)CC1c1ccccc1O` (configuration not stated): the 50% inhibitory concentration (IC50) in assay [2] was > 10000 nM. `O=C(CC1CC1)N1N=C(c2cccnc2)CC1c1ccccc1O` (configuration not stated): the half-inhibitory concentration (IC50) in assay [1] was determined as 8000 nM; in assay [2], 83 nM. For the compound `O=C(c1ccccc1-c1ccc(F)cc1)N1N=C(c2cccnc2)CC1c1ccccc1O` (configuration not stated), the IC50 in assay [2] is > 10000 nM.

With `O=C(c1cc(-c2ccc(Cl)cc2)cs1)N1N=C(c2cccnc2)CC1c1ccccc1O` (configuration not stated), the 50% inhibitory concentration (IC50) in assay [2] is 216 nM. For `COc1ccc(-c2ccc(C(=O)N3N=C(c4cccnc4)CC3c3ccccc3O)o2)cc1` (configuration not stated), the IC50 is 3700 nM in assay [1] and 18 nM in assay [2]. The matching figures for `O=C(c1ccc(-c2cccnc2)s1)N1N=C(c2cccnc2)CC1c1ccccc1O` (single isomer, unassigned; later eluting): 280 nM and 15 nM.

Source of the values: ChEMBL document CHEMBL1781905, “Discovery and optimization of N-acyl and N-aroylpyrazolines as B-Raf kinase inhibitors” (Bioorg Med Chem Lett, 2010).
